Series [1] concerns Right cardiac atrium. The series is described as follows: Negative chronotropic activity in guinea pig spontaneously beating right atrium assessed as decrease in atrial rate. In kind it is tissue-based. The settings on record: Cavia porcellus.
The test system of series [2] is Left cardiac atrium. The series is described as follows: Negative inotropic activity in guinea pig left atrium assessed as decrease in developed tension at 0.001 to 100 uM relative to control. Format: ADME, tissue-based. Particulars: Cavia porcellus.
Series [3] deals with T1, Voltage-gated L-type calcium channel (Homo sapiens, UniProt Q13936+Q13698+Q01668+O60840). Kind of series: Inhibition of voltage-dependent L-type calcium channel in human SH-SY5Y cells assessed as protection against glutamate-induced excitotoxicity by measuring recovery of cell viability at 20 uM measured after 24 hrs by alamar blue-based fluorescence method relative to control. In general terms: The colour change of resazurin is a common sign of viable cells or microbes.

Series [4] deals with Left cardiac atrium. The series is described as follows: Negative inotropic activity in guinea pig left atrium assessed as decrease in developed tension at 5 x 10^-6 M relative to control. In kind it is ADME, tissue-based, Cavia porcellus. Further details: scale not given: the % may be the effect or the level left. The settings on record: 5 µM.
Series [5] in a line: Selectivity ratio of EC50 for negative chronotropic activity in guinea pig spontaneously beating right atrium to EC50 for negative inotropic activity in guinea pig left atrium. In kind it is ADME, tissue-based, Cavia porcellus.
Series [6] concerns Right cardiac atrium. Kind of series: Negative chronotropic activity in guinea pig spontaneously beating right atrium assessed as decrease in atrial rate at 5 x 10^-7 M relative to control. Format: ADME, tissue-based, Cavia porcellus. More on the design: scale not given: the % may be the effect or the level left. The settings on record: 0.5 µM.
Series [7] addresses T1, Voltage-gated L-type calcium channel. The series is described as follows: Inhibition of voltage-dependent L-type calcium channel in human SH-SY5Y cells assessed as protection against glutamate-induced excitotoxicity by measuring recovery of cell viability at 1 uM measured after 24 hrs by alamar blue-based fluorescence method relative to control.
For series [8] the target is unchanged. The series is described as follows: Inhibition of voltage-dependent L-type calcium channel in human U373MG cells assessed as protection against oxygen glucose deprivation/reperfusion-induced injury by measuring recovery of cell viability at 20 uM administered at onset of reperfusion period measured after 16 hrs by alamar blue assay relative to control. In kind it is cell-based. The method, boiled down: (§1)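 U-373 MG astrocytoma cells seeded at 30000 cells/ml and grown 24 or 48 h (37 °C/5% CO2). OGD: 24 h at 37 °C in glucose-free DMEM pre-bubbled with 95% N2/5% CO2, in a sealed nitrogen-flushed chamber. Then 16 h reperfusion in normal medium; compounds added at reperfusion, diluted from DMSO stock (DMSO ≤0.1%). Viability by alamarBlue, 4 h at 37 °C, fluorescence ex 530–560/em 590 nm. Expressed as % recovery from injury, mean ± S.E. of ≥3 experiments in sixuplicate.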

The target is the same in series [9]. The series is described as follows: Inhibition of voltage-dependent L-type calcium channel in human U373MG cells assessed as protection against oxygen glucose deprivation/reperfusion-induced injury by measuring recovery of cell viability at 1 uM administered at onset of reperfusion period measured after 16 hrs by alamar blue assay relative to control. In kind it is cell-based. The method, boiled down:
as §1

Series [10] concerns Aorta. Kind of series: Inhibition of calcium-induced contraction in K+-depolarized guinea pig aortic strips at 10^-7 M relative to control. In kind it is tissue-based. Particulars: Cavia porcellus.
The target of series [11] is T2, Voltage-gated L-type calcium channel (Rattus norvegicus, UniProt P22002+Q02485+P27732). The series is described as follows: Inhibition of voltage-dependent L-type calcium channel in Wistar rat brain slices assessed as protection against oxygen glucose deprivation/reperfusion-induced injury by measuring recovery of LDH release at 20 uM administered at onset of reperfusion period measured after 90 mins by spectrophotometric assay relative to control. Further details: scale not given: the % may be the effect or the level left. The settings on record: 1.5 h.

Series [12] addresses T2, Voltage-gated L-type calcium channel. The series is described as follows: Inhibition of voltage-dependent L-type calcium channel in Wistar rat brain slices assessed as protection against oxygen glucose deprivation/reperfusion-induced injury by measuring recovery of edema formation at 20 uM administered at onset of reperfusion period measured after 90 mins relative to control. The settings on record: 1.5 h. More on the design: scale not given: the % may be the effect or the level left.

Series [13] relates to Aorta. Kind of series: Inhibition of calcium-induced contraction in K+-depolarized guinea pig aortic strips. In kind it is ADME, tissue-based. Particulars: Cavia porcellus.
The test system of series [14] is Left cardiac atrium. The series is described as follows: Negative inotropic activity in guinea pig left atrium assessed as decrease in developed tension at 10^-5 M relative to control. More on the design: scale not given: the % may be the effect or the level left. Particulars: 10 µM.
Series [15] has as its system Right cardiac atrium. The series is described as follows: Negative chronotropic activity in guinea pig spontaneously beating right atrium assessed as decrease in atrial rate at 5 x 10^-6 M relative to control. In kind it is ADME, tissue-based, Cavia porcellus. More on the design: scale not given: the % may be the effect or the level left. Particulars: 5 µM.
Series [16] concerns Aorta. Kind of series: Inhibition of calcium-induced contraction in K+-depolarized guinea pig aortic strips at 10^-4 M relative to control. The settings on record: Cavia porcellus. In kind it is tissue-based.
For series [17], the system named is Right cardiac atrium. Kind of series: Negative chronotropic activity in guinea pig spontaneously beating right atrium assessed as decrease in atrial rate at 10^-5 M relative to control. In kind it is ADME, tissue-based, Cavia porcellus. Further details: scale not given: the % may be the effect or the level left. Particulars: 10 µM.
Series [18] concerns Left cardiac atrium (Cavia porcellus). Kind of series: Negative inotropic activity in guinea pig left atrium assessed as decrease in developed tension.
In series [19] the test system is Aorta. The series is described as follows: Inhibition of calcium-induced contraction in K+-depolarized guinea pig aortic strips at 10^-5 M relative to control. Format: tissue-based. Particulars: Cavia porcellus.
Series [20] relates to Right cardiac atrium. Kind of series: Negative inotropic activity in guinea pig right atrium assessed as decrease in developed tension at 5 x 10^-5 M relative to control. Format: ADME, tissue-based, Cavia porcellus. Particulars: 50 µM. Further details: scale not given: the % may be the effect or the level left.
In series [21] the test system is Right cardiac atrium. The series is described as follows: Negative chronotropic activity in guinea pig spontaneously beating right atrium assessed as decrease in atrial rate at 10^-7 M relative to control. In kind it is ADME, tissue-based, Cavia porcellus. Further details: scale not given: the % may be the effect or the level left. The settings on record: 0.1 µM.

The subject of series [22] is Aorta. Kind of series: Inhibition of calcium-induced contraction in K+-depolarized guinea pig aortic strips at 5 x 10^-6 M relative to control. Format: tissue-based. Particulars: Cavia porcellus.
For series [23], the system named is Left cardiac atrium. Kind of series: Negative inotropic activity in guinea pig left atrium assessed as decrease in developed tension at 5 x 10^-5 M relative to control. Format: ADME, tissue-based, Cavia porcellus. More on the design: scale not given: the % may be the effect or the level left. The settings on record: 50 µM.

Bounds are passed on as bounds.

Usually EC50 stands for the concentration that produces a half-maximal response. The term inhibition denotes how much of the control response was suppressed. `CCOC(=O)C1=C(C)NC(C)=C(C(=O)OCC)C1c1c(-c2ccc(F)cc2)nc2sccn12`: the EC50 in the series on Right cardiac atrium [1] was 1650 nM; in the series with Left cardiac atrium [2], 64 nM. In addition, the Activity in series [3] came out at 59.3%; in the series on Left cardiac atrium [4], 79%; in the series with Right cardiac atrium [6], 91%; in series [7] it was 42.6%; in series [8], 43.6%; in [9], 36.6%. For the same compound, the Activity came out at 72.4% in series [11] and 89.4% in [12]. For the same compound, in series [5], the Ratio EC50 lay in the range of 25 to 56. In addition, the inhibition at 0.1 µM in the series on Aorta [10] was found to be 6%.

The IC50 is the concentration needed to halve the response being measured. With `CCOC(=O)C1=C(C)NC(C)=C(C(=O)OCC)C1c1c(-c2cc(F)c(F)cc2F)nc2sccn12`, the EC50 amounted to 1240 nM in the series on Right cardiac atrium [1] and 160 nM in the series with Left cardiac atrium [2]. Besides, the IC50 in the series with Aorta [13] stood at 5570 nM. For the same compound, the Activity in series [3] is 54.7%; with Left cardiac atrium [14], 78%; in the series with Right cardiac atrium [15], 93%; in [7], less than 5%; in series [8] it was 30.6%; in series [9], 7.4%. The Activity in [11] and in series [12] was less than 5% each time. Also, the “Ratio EC50” value in [5] is listed as less than 10. For the same compound, the inhibition at 100 µM in the series on Aorta [16] was 62%.

Turning to `CCOC(=O)C1=C(C)NC(C)=C(C(=O)OCC)C1c1c(-c2ccc(OC(F)(F)F)cc2)nc2sc(Br)cn12`, the values for the EC50 (in the series with Left cardiac atrium [2]; in series [18]) were 93 nM and 1000 nM, respectively. For the same compound, the Activity in [3] is reported as 49.8%; with Left cardiac atrium [14] it was 62%; in the series with Right cardiac atrium [17] it was 35%; in the series on Right cardiac atrium [20], 85%; in series [7] it was less than 5%; in series [8] it was 23.8%. Besides, the Activity in [9] is listed as 14.2%. For the same compound, the inhibition at 10 µM with Aorta [19] was 5%.

For the compound `CCOC(=O)C1=C(C)NC(C)=C(C(=O)OCC)C1c1c(-c2ccc(Br)c([N+](=O)[O-])c2)nc2sccn12`, the Activity is on record as 90% with Right cardiac atrium [21]; 59.2% in [3]; less than 5% in series [7]; 32.4% in series [8]; less than 5% in series [9]; less than 5% in [11]. The Activity in series [12] is reported as less than 5%; in the series on Left cardiac atrium [23], 53%. Further, the concentration giving a half-maximal response (EC50) is 4.3 nM with Right cardiac atrium [1] and 1270 nM with Left cardiac atrium [2]. Also, the inhibition at 5 µM with Aorta [22] was determined as 41%.
